Laboratory results reported in ChEMBL document CHEMBL3352171, “Synthesis and biological evaluation of andrographolide analogues as anti-cancer agents” (Eur J Med Chem, 2014).

Assay: Induction of glutathione reactivity in pH 7.4 PBS buffer assessed as compound formation at 10 mM Andrographolide-14a-O iodoacetate and 10 mM GSH at 50 degC incubated for 8 hrs under argon atmosphere by reverse phase HPLC method
Assay type: physicochemical
Conditions: pH 7.4, 8 h, 10000 µM
Outline: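 Ethanolic compound and GSH added to PBS, final 10 mM each with buffer at 2 mM, heated at 50 °C for 8 h.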

- Drug metabolism: metabolite_detected
Compound: C=C1CC[C@@H]2[C@](C)(CO)[C@H](O)CC[C@@]2(C)[C@@H]1CC(SC[C@H](NC(=O)CC[C@H](N)C(=O)O)C(=O)NCC(=O)O)C1=CCOC1=O (single isomer, unassigned; diastereomer 1)
